For assay [1], the system named is SHP2 protein. The conditions noted are these: esophageal cancer KYSE520 cells; ref Wang et al., 2021; cited from earlier work.
Assay [2] deals with SHP2 protein. The conditions noted are these: acute myeloid leukemia MV4;11 cells; ref Wang et al., 2021; cited from earlier work.
A further assay addresses SHP1 (Homo sapiens, UniProt P29350). The assay is described as follows: SHP1 enzyme activity assay. It counts as biochemical. The conditions noted are these: read-out: IC50 SHP1, DiFMUP substrate. The method in brief:
(§1)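 In-house expressed recombinant enzyme, purified by gel filtration, at the same conditions as the SHP2 assay but without IRS1 activating peptide. Test compound at 0.001–100 μM is preincubated with enzyme for 30–60 min at 25°C. DiFMUP is then added for 30 min at 25°C, and the reaction is quenched with bpV(Phen). Fluorescence is read at ex 340/em 450 nm, and IC50 comes from the dose-response curve.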

In another assay the target is T1, PTP1B (Homo sapiens, UniProt P18031).
T1 sequence (P18031 1-435): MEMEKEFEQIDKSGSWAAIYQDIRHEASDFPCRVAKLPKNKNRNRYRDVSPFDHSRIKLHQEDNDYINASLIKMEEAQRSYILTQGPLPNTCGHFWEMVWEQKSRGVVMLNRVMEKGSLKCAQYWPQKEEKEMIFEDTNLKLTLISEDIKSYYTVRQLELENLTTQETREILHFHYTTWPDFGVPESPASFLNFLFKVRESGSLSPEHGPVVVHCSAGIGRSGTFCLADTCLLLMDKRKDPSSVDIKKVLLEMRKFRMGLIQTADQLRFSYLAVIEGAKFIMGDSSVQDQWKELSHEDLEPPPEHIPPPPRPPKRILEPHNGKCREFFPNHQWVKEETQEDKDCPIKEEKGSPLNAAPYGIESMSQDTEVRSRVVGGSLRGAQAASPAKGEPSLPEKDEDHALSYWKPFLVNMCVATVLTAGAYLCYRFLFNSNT
The assay is described as follows: PTP1B enzyme activity assay. The conditions noted are these: read-out: IC50 PTP1B, DiFMUP substrate. It counts as biochemical. The method in brief:
as §1

The subject of assay [3] is mouse peritoneal macrophages (PMs). Briefly: Imiquimod-induced inflammation in peritoneal macrophages. The assay is classed as cell-based.
For assay [4], the system named is bone marrow-derived macrophages (BMDMs). Briefly: Imiquimod-induced inflammation in bone marrow-derived macrophages. It counts as cell-based, mouse.
Assay [5] has as its system imiquimod-induced psoriasis model mice. Briefly: IMQ-induced psoriasis-like mouse model. The assay is classed as in vivo.
The mark [6] stands for this setting: 10 μM pretreated 3 h, 5 μM IMQ 1 h.

Read-outs that look alike come from different tables or passages of the source. A value given as a limit tells only on which side of the number the result lay.

SHP1, sequence (P29350 whole entry): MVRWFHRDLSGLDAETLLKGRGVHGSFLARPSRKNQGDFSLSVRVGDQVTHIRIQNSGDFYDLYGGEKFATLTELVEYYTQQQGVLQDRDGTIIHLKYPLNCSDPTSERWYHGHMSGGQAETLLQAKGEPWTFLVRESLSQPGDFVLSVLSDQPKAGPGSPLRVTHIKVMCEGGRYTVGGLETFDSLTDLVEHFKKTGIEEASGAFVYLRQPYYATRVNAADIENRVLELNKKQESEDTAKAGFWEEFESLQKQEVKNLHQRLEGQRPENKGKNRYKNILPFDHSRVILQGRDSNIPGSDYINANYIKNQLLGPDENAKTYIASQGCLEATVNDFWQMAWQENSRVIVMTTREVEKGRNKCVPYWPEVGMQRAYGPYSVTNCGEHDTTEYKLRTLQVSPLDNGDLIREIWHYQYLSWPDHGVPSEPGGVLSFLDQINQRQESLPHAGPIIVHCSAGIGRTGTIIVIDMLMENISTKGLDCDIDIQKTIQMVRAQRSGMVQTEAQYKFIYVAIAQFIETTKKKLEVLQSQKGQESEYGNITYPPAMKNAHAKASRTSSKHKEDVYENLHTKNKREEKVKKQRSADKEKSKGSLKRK

As for `Cc1ncsc1-c1ccc([C@H](C)NC(=O)[C@@H]2C[C@@H](O)CN2C(=O)[C@@H](NC(=O)CCCCCCCCN2CCN(C(=O)CCC(=O)Nc3cccc(Sc4ncc(N5CCC(C)(N)CC5)nc4N)c3Cl)CC2)C(C)(C)C)cc1` [SHP2-D26], the “reduction of SHP2 protein levels” value with SHP2 protein [1] and with SHP2 protein [2] was above 95% throughout.

The IC50 is the point on the concentration scale where inhibition reaches its midpoint. Take `CC1(N)CCN(c2cnc(-c3cccc(Cl)c3Cl)c(N)n2)CC1` [SHP099]: the IC50 on SHP1 and on PTP1B was above 100 µM throughout. Moreover, the “phosphorylation levels of p-IKKα/β and p-p65 (western blot)” value in assay [3] (setting [6]) and in assay [4] (setting [6]) was “inhibited the phosphorylation levels” throughout. The “gene expression levels of inflammatory factors Il23a, Il22, Il6, Tnfα, Il1b, Ptgs2 (qPCR)” value in assay [3] (pretreated 3 h, 5 μM IMQ 6 h) is given as “significantly alleviated”; in assay [4] (pretreated 3 h, 5 μM IMQ 6 h), “significantly alleviated”. The “infiltration of inflammatory cells (HE staining of skin sections)” value in assay [5] is “significantly reduced”. In addition, the “proliferation of epidermal cells (HE staining of skin sections)” value in assay [5] is “effectively inhibit”.

Source of the values: article PMC8927994 (iScience, 2022).
